# Compound activity (PubChem)
# An excerpt weighted towards active compounds, which were near 1.7% of everything screened.
# EBNA-1 inhibitor – EBNA-1 DNA-binding inhibitors, primary screen, biochemical, fluorescence polarization; inhibition, % at 14.8 µM; 300,000 compounds, 0.34% hits; in the data active means inhibition above about 28%
# NS3 helicase inh – inhibitors of HCV NS3 helicase, primary screen, biochemical, Cy5 molecular beacon fluorescence; inhibition, % at 10.9 µM; Hepatitis C virus NS3 helicase; NS3 helicase DNA unwinding; AID 1800, 2009; 290,000 compounds, 0.56% hits;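 active means inhibition above the mean of all tested compounds plus 3 SD, set per campaign, cut at about 35% in these data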;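 further: 0% = DMSO wells and 100% = thioflavine S control wells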
#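 assay system = NS3 helicase fragment of HCV | buffer or medium = MOPS pH 6.5, MgCl2, DTT, Tween20, BSA | timing = 60 min unwinding reaction at 25 °C after ATP addition | signal = Cy5 beacon fluorescence read at start and 1 h | read-out basis = % inhibition of unwinding | control set = low DMSO, high thioflavine S at 110 µM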
# ZTA counter – blocks Epstein-Barr virus ZTA, an EBNA-1 counter-screen. P03206. ZTA-DNA binding, fluorescence polarization. inhibition, % at 11 µM. 320,000 compounds, 0.15% hits. AID 2234; in the data active means inhibition above about 33%
# Target sequence (P03206 whole entry, looked up): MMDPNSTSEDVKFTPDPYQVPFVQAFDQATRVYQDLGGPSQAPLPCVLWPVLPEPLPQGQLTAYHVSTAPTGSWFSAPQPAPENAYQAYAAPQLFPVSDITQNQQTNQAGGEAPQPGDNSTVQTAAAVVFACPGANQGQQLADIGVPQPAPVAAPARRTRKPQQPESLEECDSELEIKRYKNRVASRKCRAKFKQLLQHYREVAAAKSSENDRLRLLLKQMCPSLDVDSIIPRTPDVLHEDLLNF
# core dimer inh – inhibitors of HCV core protein dimerization, primary screen, biochemical, TR-FRET, high-throughput; TR-FRET GST/Flag-core106 dimerization, 1536-well; inhibition, % at 5 µM; 300,000 compounds, 0.33% hits; AID 1899, 2009;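 active means inhibition above the mean of all tested compounds plus 3 SD, set per screening campaign, cut at about 45% in these data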
#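 test system = GST/Flag-tagged HCV core106 proteins | probe or stimulus = Eu donor and XL665 acceptor anti-tag antibodies | times = compound-protein-antibody incubation 4 h at 22.5 °C | signal = TR-FRET, excitation 340 nm, emission 617 and 671 nm | measure = percent inhibition of core106 dimerization signal | controls = wells lacking GST-core106 and wells with excess unlabelled core106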
# EBV gp42 block – Epstein-Barr virus gp42 inhibitors, primary screen, biochemical, uHTS, fluorescence polarization; AID 1085, 2008; Fluorescence polarization binding assay, mP read-out; inhibition, % (tested at 21.74 µM); 220,000 compounds, 0.42% hits; in the data active means inhibition above about 50%
# MEX-5 binding – MEX-5 zinc finger RNA-binding disruptors – biochemical, C. elegans, fluorescence polarization, MLPCN library, primary screen; 300,000 compounds, 0.38% hits; MEX-5/FITC-TCR2 RNA binding; hits give low values; activity score (negative = inhibition of binding), % at 10 µM; Zinc finger protein mex-5 (Caenorhabditis elegans), Q9XUB2;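 active means inhibition past about -25% in most replicates, and total fluorescence under double the plate's negative control median, limit read from the data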;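 further: 0% = DMSO and -100% = 5 µM competing unlabeled TCR2 RNA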
# Zta DNA confirm – EBV Zta binding to ZRE DNA, inhibitors, confirmation, biochemical, fluorescence polarization, triplicate; inhibition, % at 11.1 µM; 320 compounds, 30% hits; shares compounds with ZTA counter;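 active means mean inhibition across triplicate runs above the hit threshold derived for the original primary screen, cut at about 33% in these data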;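 further: 0% = Zta with DMSO and 100% = wells lacking Zta protein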
# EBNA-1 counter – EBNA-1 DNA-binding inhibition, counter-screen for ZTA inhibitor project, biochemical, fluorescence polarization. shares compounds with ZTA counter. inhibition, % at 14.8 µM. 320 tested, under 10 active; call rule not given here
# Active calls of the source: *; x = no result given.
SMILES,EBNA-1 inhibitor,NS3 helicase inh,ZTA counter,core dimer inh,EBV gp42 block,MEX-5 binding,Zta DNA confirm,EBNA-1 counter
CCc1nnc(NC(=O)[C@@H](NC(=O)c2cc(OC)cc(OC)c2)C(C)C)s1,8.2,0.9,116.6*,4.0,-6.3,0.3,7.2,0.8
Cc1ccc(NC(=O)CSCC#N)cc1,6.5,4.3,33.7*,3.1,-15.7,-1.2,-14.3,-9.1
Cc1ccc(C(=O)Nc2ccccc2Cl)cc1,8.1,3.1,19.3,5.3,x,-0.4,x,x
N=C1/C(=C\c2coc3ccccc3c2=O)C(=O)N=C2SC(c3ccncc3)=NN12,-2.2,6.7,39.0*,15.5,-59.4,0.3,63.0*,-5.9
O=C(c1cc(Cl)nc2ccccc12)N(Cc1nnc(-c2ccccc2Cl)o1)C1CC1,1.9,-5.5,-10.0,9.7,x,-1.9,x,x
C=CCOc1ccc(/C=C2\SC(=S)N(N3CCOCC3)C2=O)cc1,0.8,-5.5,40.9*,3.9,-25.4,0.2,3.4,-2.0
CCN(CC)CCn1c(SCC(=O)Nc2ccc(F)cc2)nc2c(sc3ccccc32)c1=O,6.3,-86.0,37.9*,3.6,-3.1,2.6,23.7,-6.4
Cc1nnc(SCC(=O)N2CC(=O)Nc3ccccc32)n1-c1ccccc1,-4.2,-6.5,-8.0,-2.2,-11.7,2.1,x,x
